From PubChem
Shown are actives, neighbours in structure and some others; about 4.8% of the full set was active somewhere.
Mot1-301 SUMO: blocks SUMOylation pathway, rescuing yeast Mot1-301 growth; growth rescue, % at 18.8 µM; S. cerevisiae Mot1-301 growth rescue, ATP luminescence, 38.5C; percent above DMSO median, 100 means doubled; hit rate 1% among 320,000;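 active = every valid replicate shows activation above 250% relative to neutral control wells; inactive = the rest, any valid replicate at or below 250%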;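 note: OY570 slx delta 5 strain wells were the positive control but not used for scaling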
WT yeast gro inh: growth inhibition of WT yeast, mitochondrial fusion screen | mitochondrial fusion phenotypic screen, WT strain | inhibition, % at 10 µM | hit rate 2.1% among 190,000 | AID 1362; in the data active = inhibition above about 58%; tested in S. cerevisiae
Beta cell apopt: blocks beta cell apoptosis; INS-1E cytokine-induced death, ATP luminescence, 48 h; percent of positive-control rescue, neutral wells zero; protection from apoptosis, % (concentration not given with the values); hit rate 0.8% among 300,000;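 active = Every replicate reaches about 75%, or at least half do and their mean reaches it too, limit read from the data; inconclusive = At least half of replicates reach the limit but their mean does not; inactive = Under half of replicates reach the limit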;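 note: 0% = cytokine-treated negative control wells and 100% = positive control rescue; higher means more ATP so stronger rescue from cytokine killing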
CSC inhib: blocks cancer stem cells. inhibition, % at 7.5 µM. hit rate 1.1% among 300,000. cancer stem cell-like cells viability, luminescence. AID 2717; in the data active = inhibition above about 75%; inconclusive = no clear call, values can overlap the other calls; tested in HMLE shEcad cells
T cruzi repl: blocks replication of Trypanosoma cruzi | inhibition, % (no concentration beside the values) | hit rate 1.4% among 300,000 | T. cruzi beta-gal in NIH3T3, luminescence, 90 h | AID 1885;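 active = mean inhibition across valid replicates above about 55%, limit read from the data; inconclusive = mean below that limit but half or more replicates reach it; inactive = mean below it, under half of replicates reach it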;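 note: signal also drops with host cell toxicity which is not excluded here; 0% = plate median of DMSO wells and 100% = zero luminescence signal; higher percent means less beta-gal luminescence so fewer parasites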
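Read-out: Parasite load inhibition, % | Test system: Mouse NIH/3T3 fibroblasts infected with β-gal-expressing T. cruzi Tulahuen C4 | Amount: 5,000 cells/well | Medium: DMEM, 2% fetal bovine serum | Signal: GalScreen β-gal luminescence, detergent lysis, 60 min | Timing: 3 h attach, ≥90 h co-culture | Also added: Tulahuen C4 trypomastigotes, 5000/well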
Efflux pump mplx: blocks antifungal efflux pumps in multiplex yeast assay | S. cerevisiae Candida pump triplex, Nile Red efflux | AID 485275 | hit rate 0.44% among 330,000 | inhibition, % at 10 µM;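 active = plate passing quality check with inhibition over a set limit, or well fluorescence over plate mean plus 4 SD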;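 note: Nile Red retained in pooled yeast measured as flow cytometry median fluorescence; 0% = buffer negative control and 100% = Enniatin B positive control; higher means more Nile Red kept so more efflux inhibition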
* hit, by the source's call; ? = inconclusive; . = not tested or not shown.

SMILES | Mot1-301 SUMO | WT yeast gro inh | Beta cell apopt | CSC inhib | T cruzi repl | Efflux pump mplx
O=C(N/N=C/c1ccc(Cl)cc1)c1ccc2c(c1)OCO2 | 5.2 | . | 9.2 | 33.7 | 4.1 | 0.1
CCC1CCCCN1c1nc(-c2ccncc2)nc2ccccc12 (stereo not given) | -1.6 | 27.5 | 0.0 | -1.8 | 63.2* | 0.1
COc1ccc(/C=C(\NC(=O)c2ccc(C)cc2)C(=O)NCCCN2CCOCC2)cc1OC | 108.2 | . | -1.3 | -14.6 | -3.4 | 0.2
Cc1ccc(NC(=O)c2cnc(SCC(=O)NCC3CCCO3)n(C)c2=O)cc1C (stereo not given) | 1.1 | . | -10.3 | -2.6 | 3.8 | 0.2
OCC1(Cc2ccc(Cl)cc2)CCN(Cc2ccc(F)c(F)c2)CC1 | 78.0 | . | -8.3 | 30.4 | 32.1 | 0.2
C=CCn1c(O)c(N=NC(=S)Nc2cccc(OC)c2)c2ccccc21 | -8.7 | -0.6 | 58.5 | 42.3 | 59.3* | -0.2
O=C(N/N=C/c1ccc2c(c1)OCO2)c1ccc2c(c1)OCCO2 | 0.3 | 12.1 | 5.6 | 62.1 | -12.9 | 0.2
CCc1sc(C(=O)NCCCN2CCCC2=O)cc1Br | -8.5 | . | -1.2 | 10.7 | -8.5 | 0.2
COc1cccc(/C=C/C(=O)OCC(=O)N2c3ccccc3NC(=O)C2(C)C)c1 | 3.7 | 0.3 | -0.9 | 12.2 | -20.7 | -0.5
Cc1cccc(N(C)S(=O)(=O)c2ccc(-c3cnc(C4CC4)o3)cc2)c1 | -2.0 | . | 53.8 | 77.5* | 4.3 | -0.2
C=CCOC(=O)c1sc(NC(=O)c2ccc(OC)cc2)nc1C | -19.2 | -3.1 | 4.8 | 58.6 | -21.3 | -0.1
CN([C@@H](Cc1ccc(OS(=O)(=O)c2cccc3cnccc23)cc1)C(=O)N1CCN(c2ccccc2)CC1)S(=O)(=O)c1cccc2cnccc12 | 5.2 | -0.6 | . | 19.0 | 57.0* | -0.1
O=C(CCC1CCCC1)Nc1ccc(C(=O)NCc2cccnc2)cc1 | -5.4 | -6.2 | 100.1* | ? | -48.6 | 0.1
CCOC(=O)C1CCN(C(=O)c2c(-c3ccccc3)noc2C)CC1 | 765.3* | 5.7 | -0.2 | -17.7 | -8.7 | 0.1
COc1cccc2sc(Nc3nnc(-c4ccc(F)cc4)o3)nc12 | -1.6 | 1.7 | 25.6 | 107.2* | 42.8 | 0.0
CC(CN1CCCC1)OC(=O)c1ccccc1Cl (stereo not given) | 11.8 | . | . | -3.1 | -3.9 | -0.1
Cc1cc(CN2CCCC(CNC(=O)c3ccc(F)cc3)C2)cc(C)c1O (stereo not given) | 163.6 | -11.9 | 0.2 | -1.4 | 48.3 | -0.3
CC(=O)N1/C(=C/c2ccc(N(C)C)cc2)C(=O)c2ccccc21 | . | 62.6* | . | . | 25.4 | .
Cc1ccc(S(=O)(=O)Nc2ccc(-c3csc(-c4ccccc4)n3)cc2)cc1 | 3.2 | 32.6 | 3.9 | 112.0* | 46.8 | -0.3
Cc1c(C(=O)N2CC3(CC(c4cccc(NC(=O)CC(c5ccccc5)c5ccccc5)c4)=NO3)C[C@@H]2C(N)=O)cc([N+](=O)[O-])cc1[N+](=O)[O-] (stereo not given in full) | 260.2 | . | -5.1 | 14.3 | 67.2* | 0.1
O=C(CSc1c(Cl)cccc1Cl)NC1CCCc2ccccc21 (stereo not given) | 349.2* | 7.1 | -4.1 | -9.0 | -8.9 | 0.3
CC(C)(C)OC(=O)NCCCCCc1cn([C@@H](CO)C(=O)NCCCCCCCCCCC(=O)N2CCN(C(=O)OC(C)(C)C)CC2)nn1 | -6.3 | . | 108.7* | 18.0 | . | 0.1
CCOc1ccc(Nc2nc(N3CCCCC3)nc(N3CCCCC3)n2)cc1 | 7.0 | 60.6* | 0.5 | -12.7 | 31.3 | 0.1
O=C(CCCn1cnc([N+](=O)[O-])n1)Nc1cccc(Cl)c1Cl | -6.8 | 1.5 | -6.1 | 19.8 | 41.2 | -0.1
O=C(COc1ccccc1F)Nc1ccc2c(c1)OCCO2 | -17.1 | . | -1.5 | -17.3 | -5.4 | 0.2
SMILES | Mot1-301 SUMO | WT yeast gro inh | Beta cell apopt | CSC inhib | T cruzi repl | Efflux pump mplx
O=C(c1ccccc1F)N1CCN(C2CCC(c3ccccc3)CC2)CC1 (stereo not given) | 281.7* | -57.1 | 3.1 | 44.2 | 31.0 | 0.2
Cc1ccc(S(=O)(=O)Nc2ccccc2)cc1C(=O)N1CCCC1 | 359.3 | . | 1.0 | -7.4 | -1.1 | 0.1
Cc1oc(-c2ccccc2Cl)nc1CN1CCCCC1c1cccnc1 (stereo not given) | 130.3 | -4.0 | 2.4 | -8.5 | 59.2* | -0.1
COC(=O)c1[nH]c2c(c1C)C(=O)CC(c1cccc(OC)c1)C2 (stereo not given) | 3.5 | . | 30.8 | 66.5 | 34.9 | 0.1
CC(=O)c1ccc(-n2nnnc2SCC(=O)Nc2cccc(NC(=O)c3ccco3)c2)cc1 | -4.4 | 73.0* | 6.5 | . | -14.3 | -0.1
O=S(=O)(Cc1ccccc1)NCC1CCCN(Cc2ccc3nonc3c2)C1 (stereo not given) | -6.9 | 0.1 | -5.0 | -10.8 | 46.4 | 0.1
